Data from ChEMBL document CHEMBL1275586, “Phenotypic susceptibility to bevirimat in isolates from HIV-1-infected patients without prior exposure to bevirimat” (Antimicrob Agents Chemother, 2010).

Columns and labels:
Type in all cases: functional, MT2
[1] = test system: Human immunodeficiency virus 1; experiment: Antiviral activity against Human immunodeficiency virus 1 isolate 8 harboring Gag-capsid V215T mutant gene and protease L10I, L24I, L33F, S37N, R41K, I54V, D60E, I62V, L63P, A71V, V77I, V82A and I84V mutant gene infected in human MT-2 cells by XTT-assay relative to wild-type
How it was run: (§1)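 Patient Gag-protease (SfoI-XmaI) fragments were ligated into the pXXLAI backbone, with colonies pooled to keep quasispecies. Virus came from 293T transfection, harvested at 2 days. MT-2 infection at 37°C used an input giving XTT signal-to-noise of 2.5–4.0 (≈MOI 0.001). Cells at ≈17,000/well with drug dilutions, 5 days, 37°C; XTT 1 h, A450–650. EC50 from % cell death; fold change vs wild-type LAI.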

[2] = test system: Human immunodeficiency virus 1; experiment: Antiviral activity against Human immunodeficiency virus 1 isolate 36 harboring Gag-capsid I138L, A146P, S165N/S, E207D, V215L and E312D mutant gene and protease K14R/K, I15V, E35D, S37D, R57K/R and L63P mutant gene infected in human MT-2 cells by XTT-assay relative to wild-type; how it was run: as §1
[3] = test system: Human immunodeficiency virus 1; experiment: Antiviral activity against Human immunodeficiency virus 1 isolate 34 harboring Gag-capsid I138L, I147L, V159I, V215L, T280V, A309C, S310T, E312D and G357S mutant gene and protease L10I, I13V, E35D, S37N, I62V, L63P and I64M mutant gene infected in human MT-2 cells by XTT-assay relative to wild-type; how it was run: as §1
[4] = test system: Human immunodeficiency virus 1; experiment: Antiviral activity against Human immunodeficiency virus 1 isolate 3 harboring Gag-capsid I138L, A146P, I147L, V159I, S176A, V215L, H219Q/H, T242N, G248A, T280V, A340G and G357S mutant gene and protease L10I, T31S/T, V32I, M36I/M, S37C, R41K, M46I, F53L, I54V, R57K, L63P, I64V, A71V, V82A and L90M mutant gene infected in human MT-2 cells by XTT-assay relative to wild-type; how it was run: as §1
[5] = test system: Human immunodeficiency virus 1; experiment: Antiviral activity against Human immunodeficiency virus 1 isolate 12 harboring Gag-capsid I138L E207D, V215L, V218P, H219Q, M228I, G248T, T280S, E312D, A340G, G357S and V362I mutant gene and protease S37N, I62V/I, L63P, I64L and V82I mutant gene infected in human MT-2 cells by XTT-assay relative to wild-type; how it was run: as §1
[6] = test system: Human immunodeficiency virus 1; experiment: Antiviral activity against Human immunodeficiency virus 1 isolate 38 harboring Gag-capsid I138L, I147L, V215L, H219Q/H, I223V, N252H, P292S, A336S/A and A340G mutant gene and protease E35D, S37A and L63P mutant gene infected in human MT-2 cells by XTT-assay relative to wild-type; how it was run: as §1
[7] = test system: Human immunodeficiency virus 1; experiment: Antiviral activity against Human immunodeficiency virus 1 isolate 7 harboring Gag-capsid I138L, I147L, S173A, V215L, I223V, T242N, G248A, N252A, I126T, T280V and E312D mutant gene and protease K20R, M36I, R41K, M46I, L63Q, I64V, P79S, V82F and L90M mutant gene infected in human MT-2 cells by XTT-assay relative to wild-type; how it was run: as §1
[8] = test system: Human immunodeficiency virus 1; experiment: Antiviral activity against Human immunodeficiency virus 1 isolate 31 harboring Gag-capsid I138L, S173T, V215L, I223N, M228L, G248Q, N252H, T280V and E312D mutant gene and protease I13V, K14R/K, M36I, S37N, I64V, H69K and I72V mutant gene infected in human MT-2 cells by XTT-assay relative to wild-type; how it was run: as §1
[9] = test system: Human immunodeficiency virus 1; experiment: Antiviral activity against Human immunodeficiency virus 1 isolate 32 harboring Gag-capsid, I138L, A146P, I147L, V159I, V215L, I223A, N252S/N, T280V and S310T and protease R41K/R, I62V, L63P, V77I and I93L mutant gene infected in human MT-2 cells by XTT-assay relative to wild-type; how it was run: as §1
[10] = test system: Human immunodeficiency virus 1; experiment: Antiviral activity against Human immunodeficiency virus 1 isolate 4 harboring Gag-capsid A146P, V159I, K162R, Q182S, T186I, V215L, I223G/V, N252G, P255A, E260D, E312D and G357S mutant gene and protease L10R, S37N, M46L, I62V, L63P, A71V, T74S, V82T, L90M and I93L mutant gene infected in human MT-2 cells by XTT-assay relative to wild-type; how it was run: as §1
[11] = test system: Human immunodeficiency virus 1; experiment: Antiviral activity against Human immunodeficiency virus 1 isolate 10 harboring Gag-capsid I138L, I147L, V159I, V215L, G248A, I256V, T280V, R286K and N315H mutant gene and protease L10I, K20R, E35D, M36I, S37N, R41K, K45R, F53L, I54V, L63P, I64V, A71T, V82A, L90M and I93L mutant gene infected in human MT-2 cells by XTT-assay relative to wild-type; how it was run: as §1
[12] = test system: Human immunodeficiency virus 1; experiment: Antiviral activity against Human immunodeficiency virus 1 isolate 35 harboring Gag-capsid V159I, I223T, N252S, A326S/A, A340G and G357S mutant gene and protease I15V, G16E, E35D, S37N, L63H and I72V mutant gene infected in human MT-2 cells by XTT-assay relative to wild-type; how it was run: as §1
[13] = test system: Human immunodeficiency virus 1; experiment: Antiviral activity against Human immunodeficiency virus 1 isolate 30 harboring Gag-capsid I138L, V215L, R286K and Q311A mutant gene and protease I13V, E35D, S37N and L63P mutant gene infected in human MT-2 cells by XTT-assay relative to wild-type; how it was run: as §1
[14] = test system: Human immunodeficiency virus 1; experiment: Antiviral activity against Human immunodeficiency virus 1 isolate 20 harboring Gag-capsid I138L, V215L, V218P, H219Q, M228I, E230D, G248T, T280A, E312D, A340G and G357S mutant gene and protease L10F, A22V, D30N, S37N, K45R, I54L, I62V, L63P, A71V, V77I, I84V, N88D and Q92K mutant gene infected in human MT-2 cells by XTT-assay relative to wild-type; how it was run: as §1
[15] = test system: Human immunodeficiency virus 1; experiment: Antiviral activity against Human immunodeficiency virus 1 isolate 26 harboring Gag-capsid I138L, A146S, I147L, E312D, A326S, L337M, and A340G mutant gene and protease T4S, L10F, V11L, I13V, I15V, K20A, V32I, L33F, M36I, S37D, K43T, M46I, I54L, I62V, L63P, A71I, I72K, G73T, I84V,I85V, L89V and L90M mutant gene infected in human MT-2 cells by XTT-assay relative to wild-type; how it was run: as §1
[16] = test system: Human immunodeficiency virus 1; experiment: Antiviral activity against Human immunodeficiency virus 1 isolate 21 harboring Gag-capsid I138L, A146P, I147L/I, V159I/V, E211D, V215L, N252H/N, R286K/R and K331R/K mutant gene and protease E35D, M36I, S37N, I62V and L63C mutant gene infected in human MT-2 cells by XTT-assay relative to wild-type; how it was run: as §1
[17] = test system: Human immunodeficiency virus 1; experiment: Antiviral activity against Human immunodeficiency virus 1 isolate 25 harboring Gag-capsid I138M, S173A, V215L, N252S, I256T, S310T/S, A340G and E345D mutant gene and protease L10F, V11I, I13V, K20I, V32I, L33F, E34Q, E35D, M36I, S37N, K43T, M46I, F53Y, I54L, Q61N, I62V, L63T, I64V, A71L, T74S, L76V, I84V, L90M and I93L mutant gene infected in human MT-2 cells by XTT-assay relative to wild-type; how it was run: as §1
[18] = test system: Human immunodeficiency virus 1; experiment: Antiviral activity against Human immunodeficiency virus 1 isolate 23 harboring Gag-capsid I138L, V215L, E319D, A340G, G357S and V362I mutant gene and protease L10V, V11L, V32I, L33F, E34Q, E35D, M36L, S37T, M46I, I47V, G48V, I54M, I62V, L63P, I64V, I72V, T74S, V77I, V82A, I84V and T91S mutant gene infected in human MT-2 cells by XTT-assay relative to wild-type; how it was run: as §1
[19] = test system: Human immunodeficiency virus 1; experiment: Antiviral activity against Human immunodeficiency virus 1 isolate 39 harboring Gag-capsid A146P, I147L, V215L, M228I, G248A, R286K, A326S, G357S and V362I mutant gene and protease K14R, E35D, M36I, S37N, R41K, K45R, D60E, I62V and I64V mutant gene infected in human MT-2 cells by XTT-assay relative to wild-type; how it was run: as §1
[20] = test system: Human immunodeficiency virus 1; experiment: Antiviral activity against Human immunodeficiency virus 1 isolate 37 harboring Gag-capsid V135I, I138P, V143I, Q182H, V215L/V, V218P/A, H219Q, I223V, E230D, N252S, T280A, R286K, K302R and G357S mutant gene and protease S37D, R41K, L63P and I93L mutant gene infected in human MT-2 cells by XTT-assay relative to wild-type; how it was run: as §1

Compound	fold change (FC) [1]	fold change (FC) [2]	fold change (FC) [3]	fold change (FC) [4]	fold change (FC) [5]	fold change (FC) [6]	fold change (FC) [7]	fold change (FC) [8]	fold change (FC) [9]	fold change (FC) [10]	fold change (FC) [11]	fold change (FC) [12]	fold change (FC) [13]	fold change (FC) [14]	fold change (FC) [15]	fold change (FC) [16]	fold change (FC) [17]	fold change (FC) [18]	fold change (FC) [19]	fold change (FC) [20]
COC(=O)N[C@H](C(=O)N[C@@H](Cc1ccccc1)[C@@H](O)CN(Cc1ccc(-c2ccccn2)cc1)NC(=O)[C@@H](NC(=O)OC)C(C)(C)C)C(C)(C)C [ATAZANAVIR]	29	1.3	1.6	15.1	1.2	1.2	1	1.9	1.2	13.3	8.5	0.9	0.9	51.9	571	0.8	184	521	1.4	0.9
Cc1cccc(C)c1OCC(=O)N[C@@H](Cc1ccccc1)[C@@H](O)C[C@H](Cc1ccccc1)NC(=O)[C@H](C(C)C)N1CCCNC1=O [LOPINAVIR]	28.7	1.1	1.4	13	1.1	0.9	4.1	1.1	0.5	15.2	15.3	1	0.7	13.3	46.5	0.6	58.9	203	0.8	0.8
